Assay outcomes deposited in PubChem by several laboratories.
Rows were chosen to be rich in hits. Some 4.4% of all compounds tested hit in one or more screens of this group.
HTR2A ag – agonists of mouse serotonin 5-HT2A receptor (HTR2A). activation, % at 7.6 µM. actives 0.66% (n = 360,000). P35363. CHO-K1 mHTR2A beta-arrestin complementation, luminescence; percent of 30 µM serotonin response;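 active means activation above a run cutoff, the mean activation of all tested compounds plus 3 SD, cut at about 14% in these data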;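 further: 0% = plate median of compound wells and 100% = 30 µM serotonin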
Target sequence (P35363 whole entry, looked up): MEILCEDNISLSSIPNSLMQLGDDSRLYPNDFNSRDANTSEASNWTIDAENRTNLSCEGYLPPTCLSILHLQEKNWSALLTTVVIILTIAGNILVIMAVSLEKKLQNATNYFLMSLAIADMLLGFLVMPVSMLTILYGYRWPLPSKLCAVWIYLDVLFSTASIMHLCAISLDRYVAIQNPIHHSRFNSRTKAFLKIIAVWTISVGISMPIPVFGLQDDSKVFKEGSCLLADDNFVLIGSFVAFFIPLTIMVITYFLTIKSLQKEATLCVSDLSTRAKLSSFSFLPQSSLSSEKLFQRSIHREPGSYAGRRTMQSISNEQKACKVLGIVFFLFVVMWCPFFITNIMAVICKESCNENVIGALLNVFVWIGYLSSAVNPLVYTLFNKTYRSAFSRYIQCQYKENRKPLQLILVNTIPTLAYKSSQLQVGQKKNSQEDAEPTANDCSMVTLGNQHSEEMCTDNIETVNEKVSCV
AI-2 QS modul – Vibrio harveyi AI-2 quorum sensing modulation; activity change, % at 7.5 µM; actives 0.4% (n = 300,000); Vibrio harveyi JMH597 AI-2 luminescence/OD600 ratio, 9 h; stronger effect = lower value; strain lacks LuxN and CqsS sensors; 0 = neutral-control median; in the data active means activity change below about -75%, passing the limit was not always enough;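 further: luminescence divided by OD600 gain over 9 h not by final OD600 alone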
bovine MsrA act – activators of bovine methionine sulfoxide reductase A. purified bovine MsrA, absorbance read-out. actives 0.3% (n = 360,000). activation, % at 10.6 µM; in the data active means activation above about 7.5%;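 further: 0% = vehicle and 100% = reference activator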
AHR activator – human AHR activation; activation, % at 5 µM; AID 2796; actives 2.5% (n = 320,000); AHR-responsive luciferase reporter cells, luminescence; in the data active means activation above about 47%;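 further: 0% = vehicle wells and 100% = reference agonist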
MsrA inhibitor – inhibits bovine methionine sulfoxide reductase A | purified bovine MsrA, absorbance read-out | inhibition, % at 15.5 µM | actives 0.75% (n = 360,000) | AID 651718; in the data active means inhibition above about 4.5%;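 further: 0% = vehicle wells with enzyme and 100% = reference inhibitor wells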
Tb MetRS inh – blocks T. brucei methionyl-tRNA synthetase activity | AID 624268 | inhibition, % at 11.9 µM | purified T. brucei MetRS, ATP depletion, Kinase-Glo luminescence | actives 0.4% (n = 360,000);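 active means inhibition above a per-plate cutoff of the control wells' mean inhibition plus 3 SD, cut at about 5.5% in these data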;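 further: 0% = DMSO wells median and 100% = median of wells with control inhibitor compound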
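Dosing: 11.9 µM single point; system: parasite MetRS enzyme; technique: luminescence of leftover ATP; times: 15 min enzyme-compound preincubation, 2 h reaction, 10 min detection, 25 °C; replicates: each compound tested once; read-out basis: percent inhibition relative to median high and low control wells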
AHR act cf – human AHR activation, confirmation; shares compounds with AHR activator; human cells, AHR-responsive luciferase reporter, luminescence; activation, % at 9 µM; actives 87% (n = 2,300); in the data active means activation above about 49%;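 further: HepG2 hepatoma cells carrying a DRE-driven firefly luciferase reporter; 0% = vehicle wells and 100% = reference agonist wells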
PXR act counter – counter-screen for AHR activators: human PXR activators; shares compounds with AHR activator; cell-based PXR reporter, luciferase luminescence; activation, % at 11.6 µM; actives 88% (n = 2,300); in the data active means activation above about 11%;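 further: human hepatoma DPX-2 cells expressing full-length human PXR; 0% = DMSO and 100% = reference agonist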
* = called active by the depositor.

For COc1cc(NC(=O)C(C)Oc2ccccc2)c(OC)cc1NC(=O)c1ccccc1 (stereo not drawn) the results were HTR2A ag 3.7, AI-2 QS modul 13.9, bovine MsrA act -12.0, AHR activator 82.0*, Tb MetRS inh -0.9, AHR act cf 99.8* and PXR act counter 14.1*.
For CCCCNc1c(-c2ccc(OC)c(SC3CCCCC3)c2)nc2cnccn12 the results were HTR2A ag 1.4, AI-2 QS modul 15.3, bovine MsrA act -2.1, AHR activator 94.1*, Tb MetRS inh -0.2, AHR act cf 57.6* and PXR act counter 168.9*.
For CCNC(=S)Nc1ccc2c(c1)oc1ccccc12 the results were HTR2A ag 5.1, AI-2 QS modul -42.6, bovine MsrA act -0.8, AHR activator 5.6, MsrA inhibitor -1.1 and Tb MetRS inh -0.2.
`c1ccc(C2Nc3ccccc3-c3nc4ccccc4n32)nc1` (stereo not drawn) gave HTR2A ag -5.1, AI-2 QS modul 10.3, bovine MsrA act -5.0, AHR activator 79.8*, MsrA inhibitor 2.6, Tb MetRS inh -1.6, AHR act cf 87.8* and PXR act counter 114.3*.
Cc1ccc(C2=NS(=O)(=O)N(C)C(C(=O)NCc3ccccc3)=C2)cc1 was read as HTR2A ag -3.5, AI-2 QS modul 18.6, bovine MsrA act -2.5, AHR activator 1.2, MsrA inhibitor 3.3 and Tb MetRS inh 4.7.
COc1ccc(-c2[nH]c(-c3ccc(F)cc3)nc2SCC(=O)NCc2ccco2)cc1OC was read as HTR2A ag -5.1, AI-2 QS modul 23.1, bovine MsrA act -3.3, AHR activator 80.4*, MsrA inhibitor 0.2, Tb MetRS inh -0.2, AHR act cf 63.1* and PXR act counter 57.2*.
`O=C(CCn1c(=O)sc2ccccc21)Nc1nc2ccccc2s1` gave HTR2A ag -5.0, AI-2 QS modul 12.9, bovine MsrA act 0.4, AHR activator 106.2*, MsrA inhibitor 0.2, Tb MetRS inh -0.2, AHR act cf 44.2 and PXR act counter 97.8*.
`Cc1cccc(-n2c(=O)[nH]c3c(C(N)=O)nc(-c4ccccc4Cl)nc32)c1` gave HTR2A ag 4.7, AI-2 QS modul 20.9, bovine MsrA act -5.5, AHR activator 93.9*, MsrA inhibitor 1.1, Tb MetRS inh -0.7, AHR act cf 71.7* and PXR act counter 11.6*.
Screening CCc1ccc(NC(=O)C2CCCN(S(=O)(=O)c3cnc[nH]3)C2)cc1 (stereo not drawn) returned HTR2A ag 3.3, AI-2 QS modul 21.8, bovine MsrA act -1.2, AHR activator 4.9 and Tb MetRS inh 0.1.
Screening CCOC(=O)N(C)[C@H]1C[C@H]2c3[nH]c4ccccc4c3CCN2C(=O)[C@H]1[C@H](C)O returned MsrA inhibitor 1.4.
Screening CN(C)c1ccc(NC(=O)Nc2cccc(Cl)c2)cc1 returned HTR2A ag -1.3, AI-2 QS modul -72.5, bovine MsrA act -2.5, AHR activator 20.2, MsrA inhibitor 0.6 and Tb MetRS inh 0.8.
CC(C)C(NC(=O)C1(NC(=O)OCc2ccccc2)CCCC1)C(=O)O (stereo not drawn) was read as HTR2A ag -2.3, bovine MsrA act -3.8, MsrA inhibitor -0.6 and Tb MetRS inh -0.2.
Screening O=C1C(Cl)=C(NCCCO)C(=O)c2ccccc21 returned HTR2A ag 4.9, AI-2 QS modul -53.7, bovine MsrA act -0.1, AHR activator 15.9, MsrA inhibitor 1.1 and Tb MetRS inh -2.4.
For c1ccc(-c2nc3cc4ccccc4cc3[nH]2)nc1 the results were HTR2A ag -1.4, AI-2 QS modul 26.5, bovine MsrA act 0.5, AHR activator 113.5*, MsrA inhibitor 2.4, Tb MetRS inh -2.6, AHR act cf 44.3 and PXR act counter 23.4*.
Screening O=C(NCC1CC1)c1ccc2nc([C@@H]3O[C@H](CO)[C@H](O)[C@H](O)[C@H]3O)[nH]c2c1 returned HTR2A ag -1.0, bovine MsrA act -7.5, MsrA inhibitor 1.3 and Tb MetRS inh -0.3.
For COc1ccc(C(=O)CSc2ccc3nnc(-c4cccnc4)n3n2)cc1 the results were HTR2A ag 4.0, AI-2 QS modul 16.4, bovine MsrA act -10.1, AHR activator 82.9*, MsrA inhibitor -0.1, Tb MetRS inh -0.9, AHR act cf 73.6* and PXR act counter 11.3*.
Screening CCCn1c(CNc2ccc(Br)cc2)nc2ccccc21 returned HTR2A ag -3.4, AI-2 QS modul 8.9, bovine MsrA act -10.7, AHR activator 101.3*, MsrA inhibitor 0.3, Tb MetRS inh 3.8, AHR act cf 93.0* and PXR act counter 51.0*.
O=C(NC(NC(=S)Nc1ccccc1C(=O)O)C(Cl)(Cl)Cl)c1ccco1 (stereo not drawn) was read as HTR2A ag -0.7, AI-2 QS modul 21.3, bovine MsrA act -10.4, AHR activator 0.7, MsrA inhibitor 0.4 and Tb MetRS inh -1.8.
For COc1cc(N)c(Cl)cc1NC(=O)c1ccccc1 the results were HTR2A ag 0.8, AI-2 QS modul 1.8, bovine MsrA act -4.2, AHR activator 94.3*, MsrA inhibitor 0.4, Tb MetRS inh -0.4, AHR act cf 117.4* and PXR act counter 14.9*.
For O=c1[nH]c(CN2CCc3ccccc3C2)nc2ccccc12 the results were HTR2A ag -1.0, AI-2 QS modul 15.4, bovine MsrA act 0.5, AHR activator 85.5*, MsrA inhibitor 0.0, Tb MetRS inh 0.2, AHR act cf 100.2* and PXR act counter 67.0*.
For Nc1ncc(S(=O)(=O)c2ccc(Cl)cc2)c(N)n1 the results were HTR2A ag 3.4, AI-2 QS modul 37.4, bovine MsrA act -1.6, AHR activator -0.5, MsrA inhibitor 0.8 and Tb MetRS inh 0.1.
Cn1c(N/N=C2\CCCc3ccccc32)nc2c1c(=O)n(Cc1ccccc1)c(=O)n2C was read as HTR2A ag -1.1, AI-2 QS modul 32.2, bovine MsrA act 6.8, AHR activator 9.7, MsrA inhibitor -0.1 and Tb MetRS inh 0.5.
Cc1nc(NC(=O)CSc2nnc(-c3ccc4c(c3)OCO4)o2)c(Cl)cc1Cl was read as HTR2A ag 5.7, AI-2 QS modul 0.0, bovine MsrA act -2.4, AHR activator 127.8*, MsrA inhibitor 0.3, Tb MetRS inh 0.5, AHR act cf 105.4* and PXR act counter 87.9*.
Screening Cc1ccc2nc(NC(=O)CCn3c(=O)sc4ccccc43)sc2c1 returned HTR2A ag 5.5, AI-2 QS modul 17.5, bovine MsrA act -2.2, AHR activator 18.4, MsrA inhibitor 0.5 and Tb MetRS inh -0.7.
